Experimental data as given in paper PMC12392337 (Archives of toxicology, 2022).
Where two headings read alike, the source gives them in different places.

Legend:
[1] = tested on: human HepG2 cells overexpressing CYP2A6; assay: MN assay in HepG2 cells; type: cell-based; conditions: Supplementary Fig. 1
[2] = tested on: Salmonella typhimurium expressing human CYP2A6; conditions: cited from earlier work
[3] = tested on: TK6 cells expressing CYP2A6; assay: TK and HPRT gene mutation test; type: cell-based, human; conditions: Supplementary Table 1
[4] = tested on: TK6 cells transduced with CYP2A6, 1A1, 2E1, and 3A4; assay: NDBA level in cell culture medium by UPLC-MS/MS; type: in vitro ADME, human; conditions: 12.5 μM, 24 h; CYP2A6, 1A1, 2E1, and 3A4 expressed in TK6 cells
In short: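 Cells were incubated 24 h with 12.5 μM test compound; wild-type cells in medium with rat or hamster S9 served as a metabolism reference. Medium was protein-precipitated with acetonitrile, centrifuged 12,000 × g for 5 min and run on C18 UPLC at 40 °C with a water/acetonitrile gradient (0.1% formic acid). Detection was ESI+ MRM at m/z 159.1 > 57.3 (LOD 6.8 nM), expressed relative to wild-type-cell medium (100%).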

[5] = tested on: CYP2A6-expressing TK6 cells; assay: In vitro micronucleus assay; type: cell-based, human; conditions: for %MN response (in words): NDIPA and NDBA at concentrations up to 1 mM; for BMD50 for MN frequency: Bayesian benchmark dose modeling, model-averaged, CES 0.5, 24-h treatment; for genotoxic potency relative to NMPA (BMD50 estimates, both endpoints): MN and γH2A.X BMD50 in CYP2A6-expressing TK6 cells, fold weaker than NMPA
[6] = tested on: CYP2A6-expressing TK6 cells; assay: MultiFlow DNA damage assay, γH2A.X formation; type: cell-based, human; conditions: for BMD50 for γH2A.X induction: Bayesian benchmark dose modeling, model-averaged, CES 0.5, 24-h treatment
TK6 cells = assay: NDBA distribution between medium and cell lysate by UPLC-MS/MS; type: in vitro ADME, human; conditions: Supplementary Fig. 2
[7] = tested on: TK6 cells expressing CYP2E1; assay: In vitro micronucleus assay; type: cell-based, human; conditions: without S9; positive control NDMA at 10 μM
[8] = tested on: TK6 cells expressing CYP3A4; assay: In vitro micronucleus assay; type: cell-based, human; conditions: without S9; positive control lasiocarpine at 0.5 μM
[9] = tested on: TK6 cells expressing CYP1A1; assay: In vitro micronucleus assay; type: cell-based, human; conditions: without S9; positive control B(a)P at 1 μM
bacteria = conditions: cited from earlier work
[10] = tested on: CYP2A6-expressing TK6 cells; assay: Relative cytotoxicity; type: cell-based, human; conditions: for cytotoxicity at the highest concentration tested: 24 h, data not shown
[11] = tested on: CYP2A6-expressing TK6 cells; assay: Cell cycle analysis; type: cell-based, human; conditions: 24 h; for percentage of cells in G2/M phase: vehicle controls 21.6%
[12] = tested on: CYP2A6-expressing TK6 cells; assay: MultiFlow DNA damage assay, nuclear P53; type: cell-based, human; conditions: 24 h; for nuclear P53 response (in words): concentrations studied; for increase in nuclear P53 vs vehicle control: 100 μM
rats = conditions: cited from earlier work
[13] = 20 °C; no reference given; cited from earlier work
[14] = tested on: Chinese hamster V79 cells; conditions: exogenous microsomal activation system; ref Kuroki et al. 1977; cited from earlier work
wild-type TK6 cells = assay: MultiFlow DNA damage assay, γH2A.X formation; type: cell-based, human; conditions: positive control at 25 and 50 ng/ml

## CCCCN(CCCC)N=O [NDBA, N-nitrosodibutylamine]
[1]
  %MN frequencies (in words): did not increase %MN frequencies
[2]; ref Fujita and Kamataki 2001
  mutagenicity in the Ames test with metabolic activation by CYP2A6 or CYP1A1: mutagenic
[3]
  TK or HPRT gene mutations (in words): did not induce TK or HPRT gene mutations
[4]
  metabolism of NDBA (amount in medium vs wild-type TK6 cells): did not efficiently metabolize NDBA
[5]; 24 h
  %MN response (in words): did not cause any significant increase
[5]
  BMD50 for MN frequency: could not be estimated
[6]
  BMD50 for γH2A.X induction: could not be estimated
TK6 cells
  NDBA in the cell culture medium (in words): most of the NDBA remains in the cell culture medium
  amount of NDBA in the cell lysate (in words): only a very limited amount of NDBA is found in the cell lysate
[7]
  MN formation (in words): no effect
[8]
  MN formation (in words): no effect
[9]
  MN formation (in words): no effect
bacteria; ref Bonfanti et al. 1990
  Ames test result: positive
bacteria; with metabolic activation by rodent S9, ref Inami et al. 2009
  Ames test result: positive
[10]; 1 mM, CYP2A6-expressing TK6 cells
  relative nuclei count: 50%
[11]; 1 mM
  G2/M phase cell cycle arrest (in words): did not cause G2/M phase cell cycle arrest
  percentage of cells in G2/M phase (in words): decreased
  percentage of cells in the sub-G1 phase (in words): significantly increased
[12]
  nuclear P53 response (in words): did not cause an increase

## CCN(CC)N=O [NDEA, N-nitrosodiethylamine]
[5]; 100 μM, 24 h
  increase in %MN: 2.6 fold
[5]; 24 h
  %MN response (in words): concentration-dependent increases
[5]
  genotoxic potency relative to NMPA (BMD50 estimates, both endpoints): more than tenfold less genotoxic
[6]; 6.25 μM (lowest concentration tested), 24 h
  γH2A.X increase over control: 1.5 fold
[6]; 100 μM, 24 h
  γH2A.X fluorescence signal increase over the controls: 2.7 fold
bacteria; ref Aiub et al. 2003
  Ames test result: positive
[10]; CYP2A6-expressing TK6 cells
  cytotoxicity at the highest concentration tested: 15–30%
[11]; 100 μM
  percentage of cells in G2/M phase: 25.1%
[11]
  G2/M phase cell cycle arrest (in words): resulted in G2/M phase cell cycle arrest
  percentage of cells in S phase (in words): concurrent decrease
[12]
  increase in nuclear P53 vs vehicle control: 1.7 fold
  lowest observed adverse effect level (LOAEL) for nuclear P53 increase: 25 µM
  nuclear P53 response (in words): concentration-dependent increases

## CC(C)N(N=O)C(C)C [NDIPA, N-nitrosodiisopropylamine]
[5]; 24 h
  %MN response (in words): did not cause any significant increase
[5]
  BMD50 for MN frequency: could not be estimated
[6]
  BMD50 for γH2A.X induction: could not be estimated
rats; 25 mg/kg dosing group, ref Lijinsky and Taylor 1979
  mean tumor induction period: 770 days
rats; 50 mg/kg dosing group, ref Lijinsky and Taylor 1979
  mean tumor induction period: 430 days
rats; Sprague–Dawley rats, ref Lijinsky and Taylor 1979
  carcinogenicity: weak carcinogen
[10]; concentrations up to 1 mM, cell line not given
  cytotoxicity: not cytotoxic
[12]
  nuclear P53 response (in words): did not cause an increase

## CN(C)N=O [NDMA, N-nitrosodimethylamine, reference compound]
[13]
  vapor pressure: > 1 mm Hg
[7]
  MN formation (in words): significant increases in MN formation
bacteria; ref Aiub et al. 2003
  Ames test result: positive

## CCN(N=O)C(C)C [NEIPA, N-nitrosoethylisopropylamine]
[5]; 100 μM, 24 h
  increase in %MN: 3.6 fold
[5]; 24 h
  %MN response (in words): concentration-dependent increases
[5]
  genotoxic potency relative to NMPA (BMD50 estimates, both endpoints): more than tenfold less genotoxic
[6]; 24 h treatment with nitrosamine
  γH2A.X response (in words): concentration-dependent increase
[10]; CYP2A6-expressing TK6 cells
  cytotoxicity at the highest concentration tested: 15–30%
[11]; 100 μM
  percentage of cells in G2/M phase: 27.0%
[11]
  G2/M phase cell cycle arrest (in words): resulted in G2/M phase cell cycle arrest
  percentage of cells in S phase (in words): concurrent decrease
[12]
  increase in nuclear P53 vs vehicle control: 1.5 fold
  lowest observed adverse effect level (LOAEL) for nuclear P53 increase: 12.5 µM
  nuclear P53 response (in words): concentration-dependent increases

## CN(CCCC(=O)O)N=O [NMBA, N-nitroso-N-methyl-4-aminobutanoic acid]
[5]; 24 h
  %MN response (in words): concentration-dependent increases
[5]
  genotoxic potency relative to NMPA (BMD50 estimates, both endpoints): more than 100 fold
[6]; 24 h, increased signals only above this concentration
  concentration producing increased γH2A.X signals: above 100 μM
rats; rats, large doses in drinking water, ref Lijinsky et al. 1983
  carcinogenicity: caused only bladder cancer
[10]; CYP2A6-expressing TK6 cells
  cytotoxicity at the highest concentration tested: 15–30%
[11]; 400 μM
  percentage of cells in G2/M phase: 24.3%
[11]
  G2/M phase cell cycle arrest (in words): resulted in G2/M phase cell cycle arrest
  percentage of cells in S phase (in words): concurrent decrease
[12]
  nuclear P53 response (in words): did not cause an increase

## CN(N=O)c1ccccc1 [NMPA, N-nitrosomethylphenylamine]
[13]
  vapor pressure: > 1 mm Hg
[14]
  mutagenicity in V79 cells: not mutagenic
[2]; ref Kushida et al. 2000
  mutagenicity in Salmonella typhimurium expressing human CYP2A6: mutagenic
[5]; 2.5 μM, 24 h
  increase in %MN: 2.0 fold
[5]; 10 μM (highest concentration tested), 24 h
  %MN in treated cells relative to controls: 2.8 fold
[5]; 24 h
  %MN response (in words): concentration-dependent increases
[5]
  BMD50 for MN frequency: 2.2 µM
[6]; 0.625 μM, 24 h
  γH2A.X increase over control: 1.3 fold
[6]
  BMD50 for γH2A.X induction: 1.1 µM
rats; rats, ref Kroeger-Koepke et al. 1983
  carcinogenicity: potent esophageal carcinogen
bacteria; ref Koepke et al. 1990
  mutagenicity in a standard Ames test: not mutagenic
[10]; CYP2A6-expressing TK6 cells
  cytotoxicity at the highest concentration tested: 15–30%
[11]; 10 μM
  percentage of cells in G2/M phase: 32.9%
[11]
  G2/M phase cell cycle arrest (in words): resulted in G2/M phase cell cycle arrest
  percentage of cells in S phase (in words): concurrent decrease
[12]
  lowest observed adverse effect level (LOAEL) for nuclear P53 increase: 1.25 µM
  nuclear P53 response (in words): concentration-dependent increases

## C/C=C(/C)C(=O)O[C@H]1CCN2CC=C(COC(=O)[C@@](O)([C@H](C)OC)C(C)(C)O)[C@H]12 [lasiocarpine, Lasiocarpine, reference compound]
[8]
  MN formation (in words): significant increases in MN formation

## CO[C@@]12[C@H](COC(N)=O)C3=C(C(=O)C(C)=C(N)C3=O)N1C[C@@H]1N[C@@H]12 [mitomycin C, reference compound]
[6]; positive control at 25 and 50 ng/ml
  γH2A.X response (in words): robust increase
wild-type TK6 cells
  γH2A.X response (in words): robust increase
